Results reported in ChEMBL document CHEMBL1157729, “Structure-activity relationship and mechanism of action studies of manzamine analogues for the control of neuroinflammation and cerebral infections” (J Med Chem, 2010).
≈ marks a conversion by molar mass, not a printed value.

What was measured:
[1] = system: Plasmodium berghei; assay: Antiplasmodial activity against Plasmodium berghei NK65 infected in Swiss Webster mice (Mus musculus) assessed as inhibition of parasitaemia at 200 mg/kg, perorally administered 1 day after infection measured after 5 days post infection; type: functional; set-up: Activity: scale not given: the % may be the effect or the level left; conditions: route oral
Method in brief: (§1)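 Male Swiss Webster mice (18-20 g, ≥5/group) inoculated i.p. with 2×10^7 P. berghei NK-65 parasitized RBC, given a single oral dose (100 μl, SSV or dilute HCl vehicle); parasitemia by Giemsa-stained tail blood smears days 5–28; activity as % decrease versus untreated controls on day 5.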

[2] = system: Plasmodium berghei; assay: Antiplasmodial activity against Plasmodium berghei NK65 infected in Swiss Webster mice (Mus musculus) assessed as average parasitaemia at 200 mg/kg, perorally administered 1 day after infection measured after 5 days post infection; type: functional; conditions: route oral
Method in brief: (§2)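 Male Swiss Webster mice (18-20 g), at least 5 per group, were inoculated ip with 2×10^7 P. berghei NK-65-parasitized red cells from a donor mouse and given a single oral dose (100 μl). Stock was made in SSV or 0.1 M HCl and diluted in SSV or 0.01 M HCl. Parasitemia was read from Giemsa-stained tail blood smears from day 5 to day 28. Cure meant no parasitemia through day 28.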

[3] = system: Plasmodium berghei; assay: Antiplasmodial activity against Plasmodium berghei NK65 infected in Swiss Webster mice (Mus musculus) assessed as average parasitaemia at 200 mg/kg, perorally administered 1 day after infection measured after 10 days post infection; type: functional; conditions: route oral; method in brief: as §1
[4] = system: Plasmodium berghei; assay: Antiplasmodial activity against Plasmodium berghei NK65 infected in Swiss Webster mice (Mus musculus) assessed as average parasitaemia at 200 mg/kg, perorally administered 1 day after infection measured after 14 days post infection; type: functional; conditions: route oral; method in brief: as §2
[5] = system: Plasmodium berghei; assay: Antiplasmodial activity against Plasmodium berghei NK65 infected in Swiss Webster mice (Mus musculus) assessed as average parasitaemia at 200 mg/kg, perorally administered 1 day after infection measured after 21 days post infection; type: functional; conditions: route oral; method in brief: as §2
[6] = system: Plasmodium berghei; assay: Antiplasmodial activity against Plasmodium berghei NK65 infected in Swiss Webster mice (Mus musculus) assessed as parasitaemia cure at 200 mg/kg, perorally administered 1 day after infection measured after 28 days post infection; type: functional; conditions: route oral; method in brief: as §2
[7] = system: Plasmodium falciparum; assay: Antiplasmodial activity against chloroquine-sensitive Plasmodium falciparum D6 after 72 hrs by LDH assay; type: functional, organism-based; conditions: Plasmodium falciparum, D6, 72 h; read-out: IC50
[8] = system: Plasmodium falciparum; assay: Antiplasmodial activity against chloroquine-resistant Plasmodium falciparum W2 after 72 hrs by LDH assay; type: functional, organism-based; conditions: Plasmodium falciparum, W2, 72 h; read-out: IC50
[9] = system: Vero; assay: Cytotoxicity against african green monkey Vero cells after 48 hrs by neutral red assay; type: cell-based; conditions: chlorocebus sabaeus
Method in brief: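 Vero cells seeded at 25,000/well and grown 24 h, then exposed to serially diluted samples for 48 h. Viable cells measured by neutral red assay, with doxorubicin as positive control. IC50 taken from dose-response curves.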

[10] = system: Mycobacterium tuberculosis; assay: Antimycobacterial activity against Mycobacterium tuberculosis H37Rv; type: functional, organism-based
[11] = system: Candida albicans; assay: Antifungal activity against Candida albicans ATCC 90028; type: functional, organism-based
Method in brief: (§3)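 Broth microdilution per modified CLSI method; samples serially diluted in 20% DMSO/saline, tested in duplicate; inocula set by OD630 of suspensions in incubation broth; growth read at 630 nm before and after incubation; amphotericin B drug control.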

[12] = system: Cryptococcus neoformans; assay: Antifungal activity against Cryptococcus neoformans ATCC 90113; type: functional, organism-based; method in brief: as §3
[13] = system: Mycobacterium intracellulare; assay: Antimycobacterial activity against Mycobacterium intracellular ATCC 23068; type: functional, organism-based
Method in brief: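 Modified Franzblau method; samples serially diluted in 20% DMSO/saline, tested in duplicate; inoculum set by OD630; fluorescence read at 544ex/590em before and after incubation; ciprofloxacin drug control.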

[14] = Antineuroinflammatory activity in LPS-stimulated rat neonatal microglia assessed as inhibition of PMA-induced superoxide anion production preincubated 15 mins prior to PMA challenge measured after 70 mins; type: functional, cell-based
[15] = Antineuroinflammatory activity in LPS-stimulated rat neonatal microglia assessed as inhibition of PMA-induced TXB2 production preincubated 15 mins prior to PMA challenge measured after 70 mins; type: functional, cell-based
[16] = Antineuroinflammatory activity in LPS-stimulated rat neonatal microglia assessed as drug level causing 50% PMA-induced LDH release preincubated 15 mins prior to PMA challenge measured after 70 mins; type: functional
Method in brief: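 Neonatal rat microglia (2 × 10^5/well) primed with E. coli LPS 0.3 ng/mL for 17 h at 35.9 °C, washed with HBSS, given compound (0.01–10 μM) or DMSO 15 min, then PMA 1 μM; LDH read spectrophotometrically after 70 min; LDH50 relative to Triton X-100 (0.1%) release; duplicates.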

[17] = system: Mycobacterium intracellulare; assay: Ratio of IC50 for drug to ciprofloxacin against Mycobacterium intracellular ATCC 23068; type: functional

| SMILES | Activity [1] | Activity [2] | Activity [3] | Activity [4] | Activity [5] | Activity [6] | IC50 [7] | IC50 [8] | IC50 [9] | MIC [10] | IC50 [11] | IC50 [12] | IC50 [13] | IC50 [14] | IC50 [15] | Activity [16] | Ratio IC50 [17] |
| --- | --- | --- | --- | --- | --- | --- | --- | --- | --- | --- | --- | --- | --- | --- | --- | --- | --- |
| C=C[C@H]1CN2CC[C@H]1C[C@H]2[C@H](O)c1ccnc2ccc(OC)cc12 [QUININE] | 26% | 7.3% | 14% | 32% | 45% | 0% |  |  |  |  |  |  |  |  |  |  |  |
| COC(=O)C1Cc2c([nH]c3ccccc23)C(C2=C[C@@]3(O)CC/C=C\CCCCN4CC[C@@H]2[C@]2(C[C@@H]5/C=C\CCCCN5[C@H]23)C4)N1 (some centres undefined) |  |  |  |  |  |  | 0.1 µg/mL (≈ 0.164 µM) | 0.17 µg/mL (≈ 0.278 µM) | 1 µg/mL (≈ 1.64 µM) | > 64 µg/mL | > 20 µg/mL | 3.5 µg/mL (≈ 5.73 µM) | 0.06 µg/mL (≈ 0.0982 µM) | 8.6 µM | 4.9 µM | 5 µM | 5 |
| O=[N+]([O-])c1ccc2[nH]c3c(C4=C[C@@]5(O)CC/C=C\CCCCN6CC[C@@H]4[C@]4(C[C@@H]7/C=C\CCCCN7[C@H]45)C6)nccc3c2c1 [6-NITROMANZAMINE A] |  |  |  |  |  |  | 0.018 µg/mL (≈ 0.0303 µM) | 0.028 µg/mL (≈ 0.0472 µM) | 270 µg/mL (≈ 455 µM) | 1.6 µg/mL (≈ 2.69 µM) | > 20 µg/mL | 2.5 µg/mL (≈ 4.21 µM) | 0.15 µg/mL (≈ 0.253 µM) |  |  |  |  |
| CCn1c2ccccc2c2ccnc(C3=C[C@@]4(O)CC/C=C\CCCCN5CC[C@@H]3[C@]3(C[C@@H]6/C=C\CCCCN6[C@H]34)C5)c21 [9-N-ETHYLMANZAMINE A] |  |  |  |  |  |  | 0.14 µg/mL (≈ 0.243 µM) | 0.47 µg/mL (≈ 0.815 µM) | 1.5 µg/mL (≈ 2.6 µM) | > 128 µg/mL | 20 µg/mL (≈ 34.7 µM) | 10 µg/mL (≈ 17.3 µM) | 0.5 µg/mL (≈ 0.867 µM) | 9.7 µM | > 10 µM | >10 µM |  |
| CCCn1c2ccccc2c2ccnc(C3=C[C@@]4(O)CC/C=C\CCCCN5CC[C@@H]3[C@]3(C[C@@H]6/C=C\CCCCN6[C@H]34)C5)c21 [9-N-PROPYLMANZAMINE A] |  |  |  |  |  |  | 0.69 µg/mL (≈ 1.17 µM) | 0.74 µg/mL (≈ 1.25 µM) | 3.7 µg/mL (≈ 6.26 µM) | 37 µg/mL (≈ 62.6 µM) | > 20 µg/mL | > 20 µg/mL | 2 µg/mL (≈ 3.38 µM) | 3 µM | > 10 µM | >10 µM |  |
| CC(C)(C)Cn1c2ccccc2c2ccnc(C3=C[C@@]4(O)CC/C=C\CCCCN5CC[C@@H]3[C@]3(C[C@@H]6/C=C\CCCCN6[C@H]34)C5)c21 [9-N-NEOPENTYLMANZAMINE A] |  |  |  |  |  |  | 2.4 µg/mL (≈ 3.88 µM) | 2.8 µg/mL (≈ 4.52 µM) | 0.7 µg/mL (≈ 1.13 µM) | 4 µg/mL (≈ 6.46 µM) | 7 µg/mL (≈ 11.3 µM) | 4 µg/mL (≈ 6.46 µM) | 0.5 µg/mL (≈ 0.808 µM) | 0.07 µM | 0.07 µM | >10 µM |  |
| COc1ccc2[nH]c3c(C4=C[C@@]5(O)CC/C=C\CCCCN6CC[C@@H]4[C@]4(C[C@@H]7/C=C\CCCCN7[C@H]45)C6)nccc3c2c1 [6-METHOXYMANZAMINE A] |  |  |  |  |  |  | 0.028 µg/mL (≈ 0.0484 µM) | 0.058 µg/mL (≈ 0.1 µM) | 0.5 µg/mL (≈ 0.864 µM) | > 64 µg/mL | 5 µg/mL (≈ 8.64 µM) | 3 µg/mL (≈ 5.18 µM) | 0.8 µg/mL (≈ 1.38 µM) | 0.1 µM | 0.11 µM | >10 µM |  |
